Measured values published in ChEMBL document CHEMBL1137260, “Design and biological evaluation of novel tubulin inhibitors as antimitotic agents using a pharmacophore binding model with tubulin” (J Med Chem, 2006).

What was measured:
HEK-293T = assay: Antiproliferative activity against human 293T cells after 48 hrs; format: functional, cell-based
Method in brief: (§1)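 Cells kept in DMEM with 10% FBS/glutamine/antibiotics, 37 °C, 5% CO2; 2 × 10⁴ cells seeded, after 24 h exposed to compounds (0.01–100 µM) for 48 h. Part of the supernatant was removed, CellTiter 96 Aqueous reagent added, 2 h further incubation at 37 °C, absorbance at 490 nm read; IC50 derived. Huh7 is a hepatoma line, 293T renal epithelial.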

Huh-7 = assay: Antiproliferative activity against human Huh7 cells after 48 hrs; format: functional, cell-based; details: Huh-7, 48 h; method in brief: as §1
SNU-398 [1] = assay: Cell cycle arrest in SNU398 cells by accumulation at G2/M phase at 5000 nM; format: functional, Homo sapiens
Method in brief: (§2)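 SNU-398 hepatoma cells (5 × 10⁵) seeded, grown 24 h, then 48 h with compound or carrier alone. Harvested, PBS-washed twice, stained with a cell cycle analysis kit, analysed by flow cytometry; cell cycle phase percentages estimated, G2/M fraction reported.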

SNU-398 [2] = assay: Cell cycle arrest in SNU398 cells by accumulation at G2/M phase at 500 nM; format: functional, Homo sapiens; method in brief: as §2
SNU-398 [3] = assay: Cell cycle arrest in SNU398 cells by accumulation at G2/M phase at 50 nM; format: functional, Homo sapiens; method in brief: as §2
Tubulin = assay: Inhibition of tubulin polymerization; format: protein-complex assay, Homo sapiens
Method in brief: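 Tubulin polymerization kit used; components added to wells at 0 °C with 340 nm baselines, then assembly followed at 0 °C and 37 °C and measured turbidimetrically. Compounds tested at 0, 3, 10 and 30 µM; IC50 calculated from the polymerization data.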

Compound `O=C(/C=C/c1cccc2ccccc12)c1ccc(NC(=O)c2cccs2)cc1` has an IC50 (HEK-293T) of over 100 µM and an IC50 (Huh-7) of over 100 µM.

With `O=C(/C=C/c1ccccn1)c1ccc(NC(=O)c2ccco2)cc1` the Activity (SNU-398 [1]) was 46.6%, the IC50 (HEK-293T) was 9.8 µM and the Activity (SNU-398 [2]) was 36.3%. It also gave an Activity (SNU-398 [3]) of 36.3% and an IC50 (Huh-7) of 9.9 µM.

With `CCOc1ccc(C(C)(C)C(=O)Nc2ccc(C(=O)/C=C/c3ccccn3)cc2)cc1` the IC50 (HEK-293T) was over 100 µM and the IC50 (Huh-7) was over 100 µM.

With `CN(C)CC(=O)Nc1ccc(C(=O)/C=C/c2ccccn2)cc1` the Activity (SNU-398 [1]) was 43%, the IC50 (HEK-293T) was 8.2 µM and the Activity (SNU-398 [2]) was 32.7%. The IC50 (Tubulin) was 19.8 µM, the Activity (SNU-398 [3]) was 31.9% and the IC50 (Huh-7) was 8.4 µM.

For `CC(=O)Nc1ccc(C(=O)/C=C/c2ccccn2)cc1`, the Activity (SNU-398 [1]) was 43.3%, the IC50 (HEK-293T) was 13.7 µM and the Activity (SNU-398 [2]) was 37.1%. The IC50 (Tubulin) was 15.7 µM, the Activity (SNU-398 [3]) was 37.7% and the IC50 (Huh-7) was 9.6 µM.

In the case of `O=C(/C=C/c1ccccn1)c1ccccc1` [WR-190433], the IC50 (HEK-293T) is reported as 13.8 µM, the IC50 (Tubulin) is reported as over 30 µM and the IC50 (Huh-7) is reported as 14.3 µM.
